Experimental data taken from ChEMBL document CHEMBL5252513, “Identification of a Benzoisoxazoloazepine Inhibitor (CPI-0610) of the Bromodomain and Extra-Terminal (BET) Family as a Candidate for Human Clinical Trials” (J Med Chem, 2016).
Activity calls are given as the source filed them. The calls are words filed in the database; no cut-off is given here.

Key:
[1] = Protein binding in mouse plasma; type: ADME, cell-free; conditions: read-out: PPB (converted)
[2] = Intrinsic clearance in mouse liver microsomes; type: ADME, Microsome; conditions: read-out: CLH
[3] = Intrinsic clearance in dog liver microsomes; type: ADME, Canis lupus familiaris, Microsome; conditions: read-out: CLH
[4] = Protein binding in rat plasma; type: ADME, cell-free; conditions: read-out: PPB (converted)
[5] = Intrinsic clearance in rat liver microsomes; type: ADME, Microsome
[6] = target: T1, Bromodomain-containing protein 4 (Homo sapiens, UniProt O60885); experiment: Inhibition of BRD4 BD1 (unknown origin) using biotinylated ligand incubated for 60 mins by TR-FRET assay
[7] = Protein binding in dog plasma; type: ADME, cell-free, Canis lupus familiaris; conditions: read-out: PPB (converted)
[8] = Protein binding in human plasma; type: ADME, cell-free; conditions: read-out: PPB (converted)
[9] = target: T1, Bromodomain-containing protein 4; experiment: Inhibition of BRD4 BD1 in human MV4-11 cells assessed as reduction of MYC RNA expression after 4 hrs by PCR analysis; type: cell-based
[10] = Intrinsic clearance in human liver microsomes; type: ADME, Microsome; conditions: read-out: CLH
[11] = Oral bioavailability in rat at 5 mg/kg; type: ADME, organism-based; conditions: in vivo
[12] = Clearance in rat assessed as liver blood flow at 1 mg/kg,iv; type: ADME, organism-based; conditions: in vivo
[13] = Volume of distribution at steady state in rat at 1 mg/kg,iv; type: ADME, organism-based; conditions: in vivo, read-out: Vdss
[14] = Half life in rat plasma at 1 mg/kg,iv; type: ADME, organism-based
[15] = AUC (0 to infinity) in rat at 5 mg/kg,po; type: ADME, organism-based; parameters: dose 5 mg/kg, route po; conditions: in vivo
[16] = Unbound AUC in rat at 5 mg/kg,po; type: ADME, organism-based; conditions: in vivo
[17] = Unbound clearance in rat at 1 mg/kg,iv; type: ADME, organism-based; conditions: in vivo
[18] = Total clearance in rat at 1 mg/kg,iv; type: ADME, organism-based; conditions: in vivo
[19] = Tmax in rat at 5 mg/kg,po; type: ADME, organism-based; conditions: in vivo
[20] = Cmax in rat at 5 mg/kg,po; type: ADME, organism-based; parameters: dose 5 mg/kg, route po; conditions: in vivo
[21] = target: T1, Bromodomain-containing protein 4; experiment: Displacement of biotinylated JQ1 from BRD4 BD1 (unknown origin) incubated for 20 mins by AlphaLISA assay
[22] = Toxicity against BALB/c mouse plasma xenografted with human MV4-11 cells assessed as body weight loss at 2 mg/kg,iv BIW in presence of at 10 mg/kg,sc BID for 28 days; type: organism-based; conditions: in vivo, 672 h, time 28 day
Summary of the method: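 MV-4-11 acute myeloid leukemia mouse xenograft; BET inhibitor given subcutaneously 10 mg/kg twice daily, doxorubicin 2 mg/kg IV twice weekly, alone or combined, for 28 days; body weight change (%) tracked over treatment against vehicle.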

[23] = system: MV4-11; experiment: Antitumor activity against human MV4-11 cells xenografted in BALB/c mouse assessed as modest tumor growth inhibition at 2 mg/kg,iv BIW for 28 days; type: functional, organism-based; conditions: time 28.0 day
[24] = system: MV4-11; experiment: Antitumor activity against human MV4-11 cells xenografted in BALB/c mouse assessed as slower tumor regrowth after drug therapy removal at 2 mg/kg,iv BIW in presence of at 10 mg/kg,sc BID for 28 days and measured after 28 days; type: functional, organism-based; conditions: time 28.0 day
[25] = system: MV4-11; experiment: Antitumor activity against human MV4-11 cells xenografted in BALB/c mouse assessed as complete tumor growth inhibition at 2 mg/kg,iv BIW in presence of at 10 mg/kg,sc BID for 28 days; type: functional, organism-based; conditions: time 28.0 day
[26] = Cmax in rat at 10 mg/kg,po; type: ADME, organism-based; parameters: dose 10 mg/kg, route po; conditions: in vivo
[27] = AUC (0 to infinity) in rat at 10 mg/kg,po; type: ADME, organism-based; parameters: dose 10 mg/kg, route po; conditions: in vivo
[28] = Oral bioavailability in rat at 10 mg/kg; type: ADME, organism-based; conditions: in vivo
[29] = Unbound AUC in rat at 10 mg/kg,po; type: ADME, organism-based; conditions: in vivo
[30] = Tmax in rat at 10 mg/kg,po; type: ADME, organism-based; conditions: in vivo
[31] = target: T1, Bromodomain-containing protein 4; experiment: Inhibition of BRD4 BD1 in human Raji cells assessed as reduction of MYC RNA expression after 4 hrs by PCR analysis; type: cell-based

Row | SMILES | fraction unbound [1] | predicted hepatic clearance [2] [mL/min/kg] | predicted hepatic clearance [3] [mL/min/kg] | fraction unbound [4] | predicted hepatic clearance (CLH) [5] [mL/min/kg] | IC50 [6] [nM] | fraction unbound [7] | fraction unbound [8] | EC50 [9] [nM] | predicted hepatic clearance [10] [mL/min/kg] | further results
1 | Cc1ccc(C2=N[C@@H](CC(N)=O)c3onc(C)c3-c3ccccc32)cc1 | 0.07 | 78 | 29 | 0.1 | 49 | 52 | 0.08 | 0.1 | 170 | 11 | –
2 | Cc1cccc2c1C(c1ccc(Cl)cc1)=N[C@@H](CC(N)=O)c1onc(C)c1-2 | 0.02 | 47 | 24 | 0.04 | 37 | 13 | 0.02 | 0.02 | 140 | 11 | bioavailability [11]: 92%; QH [12]: 76%; Vd [13]: 2.5 L/kg; half-life [14]: 59.4 min; AUC(0-inf) [15]: 4.9 µM·h; fAUC [16]: 0.2 µM·h; CL free [17]: 1050 mL/min/kg; clearance [18]: 41.7 mL/min/kg; Tmax [19]: 120 min; Cmax [20]: 1200 nM
3 | Cc1noc2c1-c1ccccc1C(c1ccc(Cl)cc1)=N[C@H]2CC(=O)OC(C)(C)C | – | – | – | – | – | – | – | – | – | – | IC50 [21]: 580 nM
4 | Cc1noc2c1-c1ccccc1C(c1ccc(Cl)cc1)=N[C@H]2CC(N)C(F)(F)F (stereo not given in full) | 0.01 | 41 | 27 | 0.01 | 38 | 11000 | 0.01 | 0.01 | > 4000 | 13 | –
5 | COc1ccc(C2=N[C@@H](CC(N)=O)c3onc(C)c3-c3ccccc32)cc1 | 0.11 | 83 | 26 | 0.21 | 33 | 48 | 0.14 | 0.12 | 170 | 8 | –
6 | Cc1noc2c1-c1ccccc1C(c1ccccc1)=N[C@H]2CC(N)=O | 0.16 | 10 | 17 | 0.2 | 28 | 110 | 0.12 | 0.19 | 250 | < 5 | –
7 | Cc1noc2c1-c1ccccc1C(c1ccc(C#N)cc1)=N[C@H]2CC(N)=O | 0.13 | 29 | < 14 | 0.33 | 16 | 94 | 0.22 | 0.11 | 220 | 9 | bioavailability [11]: 56%; QH [12]: 39%; Vd [13]: 1.2 L/kg; half-life [14]: 39.6 min; AUC(0-inf) [15]: 5.9 µM·h; fAUC [16]: 2 µM·h; CL free [17]: 65 mL/min/kg; clearance [18]: 21.7 mL/min/kg; Tmax [19]: 49.8 min; Cmax [20]: 1800 nM
8 | COc1cccc2c1C(=O)c1c(O)c3c(c(O)c1C2=O)C[C@@](O)(C(=O)CO)C[C@@H]3O[C@H]1C[C@H](N)[C@H](O)[C@H](C)O1 [DOXORUBICIN] | – | – | – | – | – | – | – | – | – | – | Activity [22]: Non-Toxic; Activity [23]: Active; Activity [24]: Active; Activity [25]: Active
9 | Cc1noc2c1-c1ccc(-c3ccc(N)nc3)cc1C(c1ccc(Cl)cc1)=N[C@H]2CC(N)=O | 0.02 | 36 | 25 | 0.09 | 34 | 7 | 0.02 | 0.04 | 33 | 13 | QH [12]: 230%; Vd [13]: 5.4 L/kg; half-life [14]: 40.8 min; CL free [17]: 1400 mL/min/kg; clearance [18]: 127 mL/min/kg
10 | COCCNC(=O)C[C@@H]1N=C(c2ccc(Cl)cc2)c2ccccc2-c2c(C)noc21 | 0.01 | 82 | 30 | 0.07 | 45 | 56 | 0.03 | < 0.01 | 270 | 19 | Cmax [26]: 380 nM; QH [12]: 66%; Vd [13]: 1.8 L/kg; AUC(0-inf) [27]: 1.2 µM·h; half-life [14]: 72 min; bioavailability [28]: 11%; CL free [17]: 517 mL/min/kg; fAUC [29]: 0.084 µM·h; Tmax [30]: 40.2 min; clearance [18]: 36.7 mL/min/kg
11 | Cc1noc2c1-c1ccccc1C(c1ccc(Cl)cc1)=NC2 | 0.01 | 52 | 29 | 0.01 | 40 | – | < 0.01 | 0.01 | – | 15 | –
12 | COc1ccc2c(c1)C(c1ccc(Cl)cc1)=N[C@@H](CC(N)=O)c1onc(C)c1-2 | 0.03 | 26 | 21 | 0.06 | 35 | 17 | 0.03 | 0.05 | 64 | 9 | Cmax [26]: 1600 nM; QH [12]: 66%; Vd [13]: 1.7 L/kg; AUC(0-inf) [27]: 8.5 µM·h; half-life [14]: 38.4 min; bioavailability [28]: 60%; CL free [17]: 617 mL/min/kg; fAUC [29]: 0.51 µM·h; Tmax [30]: 49.8 min; clearance [18]: 36.7 mL/min/kg
13 | Cc1nnc2n1-c1ccccc1C(c1ccc(Cl)cc1)=NC2 | – | – | – | – | – | 1800 | – | – | – | – | –
14 | Cc1noc2c1-c1ccc(-c3cn(C)cn3)cc1C(c1ccc(Cl)cc1)=N[C@H]2CC(N)=O | 0.11 | 28 | 23 | 0.14 | < 10 | 11 | 0.11 | 0.14 | 30 | 11 | –
15 | CCNC(=O)NC1N=C(c2ccc(Cl)cc2)c2ccccc2-c2c(C)noc21 (stereo not given) | 0.03 | 38 | 21 | 0.02 | 29 | 33 | 0.02 | 0.03 | 100 | 13 | –
16 | Cc1noc2c1-c1ccccc1C(c1ccc(Cl)cc1)=NN2 | – | – | – | – | – | 880 | – | – | – | – | –
17 | Cc1noc2c1-c1ccccc1C(c1ccc(Cl)cc1)=NC2C(N)=O (stereo not given) | 0.01 | 32 | 29 | – | 27 | 15000 | 0.02 | 0.02 | 4000 | 20 | –
18 | Cc1noc2c1-c1ccccc1C(c1ccc(Cl)cc1)=N[C@@H]2CC(=O)OC(C)(C)C | – | – | – | – | – | > 80000 | – | – | – | – | –
19 | Cc1noc2c1-c1ccnc(N)c1C(c1ccc(Cl)cc1)=NC2 | – | – | – | – | – | 90 | – | – | – | – | EC50 [31]: 720 nM
20 | COc1nccc2c1C(c1ccc(Cl)cc1)=NCc1onc(C)c1-2 | – | – | – | – | – | 440 | – | – | – | – | –
21 | Cc1onc2c1-c1ccccc1C(c1ccc(Cl)cc1)=NC2 | – | – | – | – | – | 1300 | – | – | – | – | –
22 | CNc1ccc2c(n1)C(c1ccc(Cl)cc1)=NCc1onc(C)c1-2 | – | – | – | – | – | 59 | – | – | 440 | – | –
23 | CCNC(=O)C[C@@H]1N=C(c2ccc(Cl)cc2)c2ccccc2-c2c(C)noc21 | 0.01 | 61 | 29 | 0.04 | 42 | 52 | 0.02 | 0.02 | 210 | 18 | –
24 | Cc1nsc2c1C(c1ccc(Cl)cc1)=NCc1onc(C)c1-2 | – | – | – | – | – | > 80000 | – | – | > 4000 | – | –
25 | Cc1noc(N)c1-c1ccccc1 | – | – | – | – | – | 20000 | – | – | – | – | –
26 | Cc1noc2c1-c1c[nH]c(=O)cc1C(c1ccc(Cl)cc1)=NC2 | – | – | – | – | – | 530 | – | – | 1100 | – | –
27 | Cc1noc2c1-c1cn(C)nc1C(c1ccc(Cl)cc1)=NC2 | – | – | – | – | – | 590 | – | – | 2600 | – | –
28 | Cc1noc2c1-c1ccc(=O)n(C)c1C(c1ccc(Cl)cc1)=NC2 | – | – | – | – | – | 750 | – | – | 2900 | – | –
